Values belong to the molecule of their own block, whether it stands above or below them.
Legend:
Salmonella enterica = assay: Antibacterial activity against Salmonella enterica ATCC 8387 assessed as reduction in bacterial growth incubated for 16 to 20 hrs by CLSI-based broth microdilution method; type: functional; conditions: time 16-20 hrs
Outline: (§1)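 Broth microdilution following CLSI, in cation-adjusted Mueller-Hinton broth. Inoculum from a 4-6 h culture (~10^8 CFU/mL), diluted to ~10^6 CFU/mL. Water stocks were serially diluted in MHB (256 to 0.5 µg/mL) and mixed 1:1 with the inoculum. Plates ran 16-20 h at 37 °C. MIC was read visually. Each concentration was tested in duplicate, and the experiment was repeated at least twice.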

Enterococcus faecalis = assay: Antibacterial activity against Enterococcus faecalis ATCC 29212 assessed as reduction in bacterial growth incubated 16 to 20 hrs by CLSI-based broth microdilution method; type: functional; conditions: time 16-20 hrs; outline: as §1
[1] = Solubility of the compound in water at room temperature; type: physicochemical; conditions: buffer
Escherichia coli = assay: Antibacterial activity against Escherichia coli ATCC 25922 assessed as reduction in bacterial growth incubated 16 to 20 hrs by CLSI-based broth microdilution method; type: functional; conditions: time 16-20 hrs; outline: as §1
Staphylococcus aureus [2] = assay: Antibacterial activity against Staphylococcus aureus ATCC 29213 assessed as reduction in bacterial growth incubated for 16 to 20 hrs by CLSI-based broth microdilution method; type: functional; conditions: time 16-20 hrs; outline: as §1
Staphylococcus aureus [3] = assay: Antibacterial activity against methicillin-resistant Staphylococcus aureus clinical isolate 3 assessed as reduction in bacterial growth incubated for 16 to 20 hrs by CLSI-based broth microdilution method; type: functional; conditions: time 16-20 hrs
Outline: (§2)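 Clinical isolates tested by broth microdilution in cation-adjusted Mueller-Hinton broth. Cultures grown 4-6 h (~10^8 CFU/mL) were diluted to ~10^6 CFU/mL and mixed 1:1 with compound serial dilutions made from 256 down to 0.5 µg/mL (pre-mixing). Plates held at 37 °C for 16-20 h, then read for growth. Each concentration run in duplicate, whole experiment at least twice.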

Staphylococcus aureus [4] = assay: Antibacterial activity against methicillin-resistant Staphylococcus aureus clinical isolate 10 assessed as reduction in bacterial growth incubated for 16 to 20 hrs by CLSI-based broth microdilution method; type: functional; conditions: time 16-20 hrs; outline: as §2
Klebsiella pneumoniae [5] = assay: Antibacterial activity against carbapenem-resistant Klebsiella pneumoniae clinical isolate 9 assessed as reduction in bacterial growth incubated for 16 to 20 hrs by CLSI-based broth microdilution method; type: functional; conditions: time 16-20 hrs; outline: as §2
Klebsiella pneumoniae [6] = assay: Antibacterial activity against carbapenem-resistant Klebsiella pneumoniae clinical isolate 8 assessed as reduction in bacterial growth incubated for 16 to 20 hrs by CLSI-based broth microdilution method; type: functional; conditions: time 16-20 hrs; outline: as §2
Staphylococcus aureus [7] = assay: Antibacterial activity against methicillin-resistant Staphylococcus aureus clinical isolate 9 assessed as reduction in bacterial growth incubated for 16 to 20 hrs by CLSI-based broth microdilution method; type: functional; conditions: time 16-20 hrs; outline: as §2
Enterobacteriaceae [8] = assay: Antibacterial activity against NDM1 producing carbapenem-resistant Enterobacteriaceae clinical isolate 10 assessed as reduction in bacterial growth incubated for 16 to 20 hrs by CLSI-based broth microdilution method; type: functional; conditions: time 16-20 hrs; outline: as §2
Enterobacteriaceae [9] = assay: Antibacterial activity against NDM1 producing carbapenem-resistant Enterobacteriaceae clinical isolate 9 assessed as reduction in bacterial growth incubated for 16 to 20 hrs by CLSI-based broth microdilution method; type: functional; conditions: time 16-20 hrs; outline: as §2
Enterobacteriaceae [10] = assay: Antibacterial activity against NDM1 producing carbapenem-resistant Enterobacteriaceae clinical isolate 4 assessed as reduction in bacterial growth incubated for 16 to 20 hrs by CLSI-based broth microdilution method; type: functional; conditions: time 16-20 hrs; outline: as §2
Enterobacteriaceae [11] = assay: Antibacterial activity against NDM1 producing carbapenem-resistant Enterobacteriaceae clinical isolate 1 assessed as reduction in bacterial growth incubated for 16 to 20 hrs by CLSI-based broth microdilution method; type: functional; conditions: time 16-20 hrs; outline: as §2
Klebsiella pneumoniae [12] = assay: Antibacterial activity against carbapenem-resistant Klebsiella pneumoniae clinical isolate 10 assessed as reduction in bacterial growth incubated for 16 to 20 hrs by CLSI-based broth microdilution method; type: functional; conditions: time 16-20 hrs; outline: as §2
Enterobacteriaceae [13] = assay: Antibacterial activity against NDM1 producing carbapenem-resistant Enterobacteriaceae clinical isolate 3 assessed as reduction in bacterial growth incubated for 16 to 20 hrs by CLSI-based broth microdilution method; type: functional; conditions: time 16-20 hrs; outline: as §2
Staphylococcus aureus [14] = assay: Antibacterial activity against methicillin-resistant Staphylococcus aureus clinical isolate 4 assessed as reduction in bacterial growth incubated for 16 to 20 hrs by CLSI-based broth microdilution method; type: functional; conditions: time 16-20 hrs; outline: as §2
Klebsiella pneumoniae [15] = assay: Antibacterial activity against carbapenem-resistant Klebsiella pneumoniae clinical isolate 3 assessed as reduction in bacterial growth incubated for 16 to 20 hrs by CLSI-based broth microdilution method; type: functional; conditions: time 16-20 hrs; outline: as §2
Staphylococcus aureus [16] = assay: Antibacterial activity against methicillin-resistant Staphylococcus aureus clinical isolate 2 assessed as reduction in bacterial growth incubated for 16 to 20 hrs by CLSI-based broth microdilution method; type: functional; conditions: time 16-20 hrs; outline: as §2
Staphylococcus aureus [17] = assay: Antibacterial activity against methicillin-resistant Staphylococcus aureus clinical isolate 8 assessed as reduction in bacterial growth incubated for 16 to 20 hrs by CLSI-based broth microdilution method; type: functional; conditions: time 16-20 hrs; outline: as §2
Enterobacteriaceae [18] = assay: Antibacterial activity against NDM1 producing carbapenem-resistant Enterobacteriaceae clinical isolate 6 assessed as reduction in bacterial growth incubated for 16 to 20 hrs by CLSI-based broth microdilution method; type: functional; conditions: time 16-20 hrs; outline: as §2
Enterobacteriaceae [19] = assay: Antibacterial activity against NDM1 producing carbapenem-resistant Enterobacteriaceae clinical isolate 2 assessed as reduction in bacterial growth incubated for 16 to 20 hrs by CLSI-based broth microdilution method; type: functional; conditions: time 16-20 hrs; outline: as §2
Klebsiella pneumoniae [20] = assay: Antibacterial activity against carbapenem-resistant Klebsiella pneumoniae clinical isolate 6 assessed as reduction in bacterial growth incubated for 16 to 20 hrs by CLSI-based broth microdilution method; type: functional; conditions: time 16-20 hrs; outline: as §2
Staphylococcus aureus [21] = assay: Antibacterial activity against methicillin-resistant Staphylococcus aureus clinical isolate 1 assessed as reduction in bacterial growth incubated for 16 to 20 hrs by CLSI-based broth microdilution method; type: functional; conditions: time 16-20 hrs; outline: as §2
Klebsiella pneumoniae [22] = assay: Antibacterial activity against carbapenem-resistant Klebsiella pneumoniae clinical isolate 5 assessed as reduction in bacterial growth incubated for 16 to 20 hrs by CLSI-based broth microdilution method; type: functional; conditions: time 16-20 hrs; outline: as §2
Staphylococcus aureus [23] = assay: Antibacterial activity against methicillin-resistant Staphylococcus aureus clinical isolate 7 assessed as reduction in bacterial growth incubated for 16 to 20 hrs by CLSI-based broth microdilution method; type: functional; conditions: time 16-20 hrs; outline: as §2
Klebsiella pneumoniae [24] = assay: Antibacterial activity against carbapenem-resistant Klebsiella pneumoniae clinical isolate 2 assessed as reduction in bacterial growth incubated for 16 to 20 hrs by CLSI-based broth microdilution method; type: functional; conditions: time 16-20 hrs; outline: as §2
Klebsiella pneumoniae [25] = assay: Antibacterial activity against carbapenem-resistant Klebsiella pneumoniae clinical isolate 4 assessed as reduction in bacterial growth incubated for 16 to 20 hrs by CLSI-based broth microdilution method; type: functional; conditions: time 16-20 hrs; outline: as §2
Enterobacteriaceae [26] = assay: Antibacterial activity against NDM1 producing carbapenem-resistant Enterobacteriaceae clinical isolate 7 assessed as reduction in bacterial growth incubated for 16 to 20 hrs by CLSI-based broth microdilution method; type: functional; conditions: time 16-20 hrs; outline: as §2
Klebsiella pneumoniae [27] = assay: Antibacterial activity against carbapenem-resistant Klebsiella pneumoniae clinical isolate 7 assessed as reduction in bacterial growth incubated for 16 to 20 hrs by CLSI-based broth microdilution method; type: functional; conditions: time 16-20 hrs; outline: as §2
Staphylococcus aureus [28] = assay: Antibacterial activity against methicillin-resistant Staphylococcus aureus clinical isolate 6 assessed as reduction in bacterial growth incubated for 16 to 20 hrs by CLSI-based broth microdilution method; type: functional; conditions: time 16-20 hrs; outline: as §2
Enterobacteriaceae [29] = assay: Antibacterial activity against NDM1 producing carbapenem-resistant Enterobacteriaceae clinical isolate 5 assessed as reduction in bacterial growth incubated for 16 to 20 hrs by CLSI-based broth microdilution method; type: functional; conditions: time 16-20 hrs; outline: as §2
Enterobacteriaceae [30] = assay: Antibacterial activity against NDM1 producing carbapenem-resistant Enterobacteriaceae clinical isolate 8 assessed as reduction in bacterial growth incubated for 16 to 20 hrs by CLSI-based broth microdilution method; type: functional; conditions: time 16-20 hrs; outline: as §2
Staphylococcus aureus [31] = assay: Antibacterial activity against methicillin-resistant Staphylococcus aureus clinical isolate 5 assessed as reduction in bacterial growth incubated for 16 to 20 hrs by CLSI-based broth microdilution method; type: functional; conditions: time 16-20 hrs; outline: as §2
Klebsiella pneumoniae [32] = assay: Antibacterial activity against carbapenem-resistant Klebsiella pneumoniae clinical isolate 1 assessed as reduction in bacterial growth incubated for 16 to 20 hrs by CLSI-based broth microdilution method; type: functional; conditions: time 16-20 hrs; outline: as §2

Structure (SMILES): CCCCCCCCCCN(C[C@H]1CN(c2ccc(N3CCOCC3)c(F)c2)C(=O)O1)C(=O)[C@@H](N)CCCN=C(N)N.Cl.Cl.Cl
MIC (Salmonella enterica): 32 µg/mL | MIC (Enterococcus faecalis): 8 µg/mL | solubility [1]: Soluble | MIC (Escherichia coli): 16 µg/mL | MIC (Staphylococcus aureus [2]): 8 µg/mL

Structure (SMILES): NC[C@H]1CN(c2ccc(N3CCOCC3)c(F)c2)C(=O)O1
MIC (Salmonella enterica): > 128 µg/mL | MIC (Enterococcus faecalis): > 128 µg/mL | MIC (Escherichia coli): > 128 µg/mL | MIC (Staphylococcus aureus [2]): > 128 µg/mL

Structure (SMILES): CCCCCCCCN(C[C@H]1CN(c2ccc(N3CCOCC3)c(F)c2)C(=O)O1)C(=O)[C@@H](N)CCCN=C(N)N.Cl.Cl.Cl
MIC (Salmonella enterica): > 128 µg/mL | MIC (Enterococcus faecalis): 32 µg/mL | solubility [1]: Soluble | MIC (Escherichia coli): > 128 µg/mL | MIC (Staphylococcus aureus [2]): 16 µg/mL

Structure (SMILES): CCCCCCCCCCCN(C[C@H]1CN(c2ccc(N3CCOCC3)c(F)c2)C(=O)O1)C(=O)[C@@H](N)CCCN=C(N)N.Cl.Cl.Cl
MIC (Staphylococcus aureus [3]): 4 µg/mL | MIC (Staphylococcus aureus [4]): 4 µg/mL | MIC (Klebsiella pneumoniae [5]): 8 µg/mL | MIC (Klebsiella pneumoniae [6]): 8 µg/mL | MIC (Salmonella enterica): 8 µg/mL | MIC (Staphylococcus aureus [7]): 4 µg/mL | MIC (Enterobacteriaceae [8]): 8 µg/mL | MIC (Enterobacteriaceae [9]): 16 µg/mL | MIC (Enterococcus faecalis): 8 µg/mL | MIC (Enterobacteriaceae [10]): 64 µg/mL | MIC (Enterobacteriaceae [11]): > 64 µg/mL | MIC (Klebsiella pneumoniae [12]): 16 µg/mL | MIC (Enterobacteriaceae [13]): 16 µg/mL | MIC (Staphylococcus aureus [14]): 4 µg/mL | MIC (Klebsiella pneumoniae [15]): 8 µg/mL | solubility [1]: Soluble | MIC (Staphylococcus aureus [16]): 8 µg/mL | MIC (Staphylococcus aureus [17]): 4 µg/mL | MIC (Enterobacteriaceae [18]): 16 µg/mL | MIC (Enterobacteriaceae [19]): > 64 µg/mL | MIC (Klebsiella pneumoniae [20]): 16 µg/mL | MIC (Staphylococcus aureus [21]): 2 µg/mL | MIC (Klebsiella pneumoniae [22]): 16 µg/mL | MIC (Staphylococcus aureus [23]): 4 µg/mL | MIC (Klebsiella pneumoniae [24]): 16 µg/mL | MIC (Klebsiella pneumoniae [25]): 8 µg/mL | MIC (Enterobacteriaceae [26]): 16 µg/mL | MIC (Klebsiella pneumoniae [27]): 32 µg/mL | MIC (Escherichia coli): 8 µg/mL | MIC (Staphylococcus aureus [28]): 4 µg/mL | MIC (Enterobacteriaceae [29]): 16 µg/mL | MIC (Enterobacteriaceae [30]): 16 µg/mL | MIC (Staphylococcus aureus [2]): 4 µg/mL | MIC (Staphylococcus aureus [31]): 8 µg/mL | MIC (Klebsiella pneumoniae [32]): 16 µg/mL

The remaining molecules from weak to strong by MIC (Salmonella enterica), led by results:

MIC (Salmonella enterica): 128 µg/mL | MIC (Enterococcus faecalis): 64 µg/mL | solubility [1]: Soluble | MIC (Escherichia coli): 128 µg/mL | MIC (Staphylococcus aureus [2]): 128 µg/mL
Structure (SMILES): CCCCCCCC[N+](C)(C)CC(=O)NC[C@H]1CN(c2ccc(N3CCOCC3)c(F)c2)C(=O)O1.[Cl-]

MIC (Salmonella enterica): 64 µg/mL | MIC (Enterococcus faecalis): 16 µg/mL | solubility [1]: Soluble | MIC (Escherichia coli): 64 µg/mL | MIC (Staphylococcus aureus [2]): 16 µg/mL
Structure (SMILES): CCCCCCCCCN(C[C@H]1CN(c2ccc(N3CCOCC3)c(F)c2)C(=O)O1)C(=O)[C@@H](N)CCCCN.Cl.Cl

MIC (Salmonella enterica): 64 µg/mL | MIC (Enterococcus faecalis): 32 µg/mL | solubility [1]: Soluble | MIC (Escherichia coli): 64 µg/mL | MIC (Staphylococcus aureus [2]): 16 µg/mL
Structure (SMILES): CCCCCCCCCN(C[C@H]1CN(c2ccc(N3CCOCC3)c(F)c2)C(=O)O1)C(=O)[C@@H](N)CCCN=C(N)N.Cl.Cl.Cl

— ChEMBL document CHEMBL4673214, “Synthesis and antibacterial bioactivities of cationic deacetyl linezolid amphiphiles” (Eur J Med Chem, 2018)
